Source: ChEMBL document CHEMBL1130386, “Structure-activity relationship of newly synthesized quinoline derivatives for reversal of multidrug resistance in cancer” (1997)

Tested on: K562
Assay: MDR-reversing activity in K562/ADM cells at 1 uM concentration of [3H]-VCR (vincristine), activity expressed relative to verapamil.
Format: functional, Homo sapiens
Outline: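 K562/ADM cells at 1.5 × 10^6/mL in growth medium with 10 mM HEPES were incubated at 37 °C with 30 nM [3H]VCR (5.6 Ci/mmol), with or without modulator (1 µM) or verapamil. At intervals, aliquots were spun through a 4:1 silicone oil/liquid paraffin layer. Pellets were lysed overnight in 0.5 N KOH and counted by liquid scintillation. Intracellular VCR was scaled to verapamil.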

Compound: OC(COc1cccc2ncccc12)CN1CCN(C2c3ccccc3CCc3ccccc32)CC1 (stereo unspecified)
- Activity: 371%

Compound: OC(COc1cccc2ncccc12)CN1CCN(C2c3ccccc3COc3ccccc32)CC1 (stereo unspecified)
- Activity: 414%

Compound: O=C(C(c1ccc(F)cc1)c1ccc(F)cc1)N1CCN(CC(O)COc2cccc3ncccc23)CC1 (stereo unspecified)
- Activity: 263%

Compound: OC(COc1cccc2ncccc12)CN1CCN(CC(c2ccccc2)c2ccccc2)CC1 (stereo unspecified)
- Activity: 327%

Compound: OC(COc1cccc2ncccc12)CN1CCC(=C(c2ccc(F)cc2)c2ccc(F)cc2)CC1 (stereo unspecified)
- Activity: 246%

Compound: O=C(C1c2ccccc2Oc2ccccc21)N1CCN(CC(O)COc2cccc3ncccc23)CC1 (stereo unspecified)
- Activity: 279%

Compound: O=C(C1c2ccccc2-c2ccccc21)N1CCN(CC(O)COc2cccc3ncccc23)CC1 (stereo unspecified)
- Activity: 213%

Compound: OC(COc1cccc2ncccc12)CN1CCN(C(c2ccccc2)c2cccs2)CC1 (stereo unspecified)
- Activity: 428%

Compound: OC(COc1ccccc1)CN1CCN(C(c2ccccc2)c2ccccc2)CC1 (stereo unspecified)
- Activity: 56%

Compound: CCCCCCCCCCCCCCCCCCN1CCN(CC(O)COc2cccc3ncccc23)CC1 (stereo unspecified)
- Activity: 55%

Compound: OC(COc1cccc2ncccc12)CN1CCN(Cc2ccccc2)CC1 (stereo unspecified)
- Activity: 123%

Compound: OC(COc1cccc2ncccc12)CN1CCN(C(c2ccc(F)cc2)c2ccc(F)cc2)CC1 (stereo unspecified)
- Activity: 265%

Compound: OC(COc1cccc2ncccc12)CN1CCN(C(c2ccccc2)c2ccccc2)CC1 (stereo unspecified)
- Activity: 358%

Compound: COc1ccc(C(c2ccc(OC)cc2)N2CCN(CC(O)COc3cccc4ncccc34)CC2)cc1 (stereo unspecified)
- Activity: 260%

Compound: O=C1C(=O)N(C2c3ccccc3CCc3ccccc32)CCN1CC(O)COc1cccc2ncccc12 (stereo unspecified)
- Activity: 81%

Compound: OC(COc1cccc2ncccc12)CN1CCN(C2c3ccccc3-c3ccccc32)CC1 (stereo unspecified)
- Activity: 229%

Compound: OC(CNCCC(c1ccccc1)c1ccccc1)COc1cccc2ncccc12 (stereo unspecified)
- Activity: 343%

Compound: OC(CNCC(c1ccccc1)c1ccccc1)COc1cccc2ncccc12 (stereo unspecified)
- Activity: 117%

Compound: CN1CCN(CC(O)COc2cccc3ncccc23)CC1 (stereo unspecified)
- Activity: 47%

Compound: OC(COc1cccc2ncccc12)CN1CCN(C2c3ccccc3CCc3cccnc32)CC1 (stereo unspecified)
- Activity: 316%

Compound: OC(COc1cccc2ncccc12)CN1CCN(C(c2ccccc2)c2ccc(Cl)cc2)CC1 (stereo unspecified)
- Activity: 243%

Compound: OC(COc1cccc2ccccc12)CN1CCN(C(c2ccccc2)c2ccccc2)CC1 (stereo unspecified)
- Activity: 32%

Compound: OC(COc1cccc2ncccc12)CN1CCNCC1 (stereo unspecified)
- Activity: 65%

Compound: OC(COc1cccc2ncccc12)CN1CCC(=C2c3ccccc3CCc3ccccc32)CC1 (stereo unspecified)
- Activity: 374%

Compound: OC(COc1cccc2ncccc12)CN1CCC(=C(c2ccccc2)c2ccccc2)CC1 (stereo unspecified)
- Activity: 309%

Compound: O=C(C(c1ccccc1)c1ccccc1)N1CCN(CC(O)COc2cccc3ncccc23)CC1 (stereo unspecified) [DOFEQUIDAR]
- Activity: 381%
